This passage reports yeast fitness results from the RNAGym collection of RNA variant scans (doi:10.1126/science.aae0568).

Sequences and labels used below:
B1: tRNA (parent)
chain: GUUCCGUUGGCGUAAUGGUAACGCGUCUCCCUCCUAAGGAGAAGACUGCGGGUUCGAGUCCCGUACGGAACG

Fewer inactive variants are shown than the library holds.

This data set covers variants of B1. The experiment in a line: yeast fitness relative to wild type (ratio to wild type); higher = fitter; tRNA-Arg(CCU), competitive growth, 37 C, YPD. An outline of the steps: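 Gene amplicons from the start population and from each of six end populations were read by 100-nucleotide paired-end sequencing. Those end populations came from pooled Saccharomyces cerevisiae strains carrying tRNA-Arg(CCU) gene variants at the native locus, competed in YPD at 37°C for 24 hours. Fitness relative to wild type was worked out from changes in genotype frequencies. Genotypes needed ≥ 100 starting reads, and estimates < 0.5 were set to 0.5.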
Consider GUUCCGUUGGCGUAAUGGUCACGCGUCUGCUUCCUAAGGAGAAGACUGCGGGUUCGUGUCCCGUACGGAACG [A20C C29G C31U A57U], for which the yeast fitness is not above 0.5.
Then GUUCCGUUGGCGUUAUGGUAACGCCUCUCCCUCCUAAGGAGAAGACUGCGGGUUCGAGUCCCGUAUGGAACG [A14U G25C C66U], with not above 0.5; and GUUCCGUUGGUGUCAUAGUAACACGUCUGCCUCCUAAGGAGCAGACUGCGGGUUCAAGUCCUGUACGGAACG [C11U A14C G17A G23A C29G A42C G56A C62U], with not above 0.5.
As for GUUCCGUUGGCGUAGUGGUAACGCGUCUCCCUCCUAAGGACAAGGCUGCGGGUUCGAGUCCCGUACGGAACG [A15G G41C A45G], the figure is not above 0.5; as for GUUUCGUUGGCGUAAUGGUAACGCGUCUCACUCCUAAGGAGAAGACUGCGGGUUCGAGUGCCGUACGGAACG [C4U C30A C60G], 0.6.
As for GUUCCGUCGGCGUAAUGGUAACGCGUCUCCCUCCUAAGGAGAAGACUGCGGGUUAGAGUCGCGUACGGAACG [U8C C55A C61G], the figure is not above 0.5.
On to GUUCCGUUGGCGAAAUGGUAACGCGUGUCCCUCCUAAGGAGUAGACUGCGGGUUCGCGUCCCGUACGGAACG [U13A C27G A42U A57C], for which the yeast fitness was not above 0.5.
As for GUUCCGUUGGCGUAAUGGUAGCGCGUCUGCCUCCUAAGGAGAAGACUGCGGGUUCGAGUCCCGUUCUGAACG [A21G C29G A65U G67U], the figure is not above 0.5.
As for GUUCCGUUGGCGUAAUGCUAAUGCGUCUCCCUCCUAAGGAGAAGACUGCGGGUUCGAGUCUCGUACGGAACG [G18C C22U C61U], the figure is not above 0.5; as for GUUCCGUUGGCGUAAUGGUAACGCGUCUCCCUGCUAAGGAGAAGACUGAGGGUUCGAGUCCCGUACGGAACG [C33G C49A], 0.628; as for GAUCGGUUGGCGUAAUGGUAACGCGUCUCCCUCCUAAGGAGGAGACUGCGGGUUCGAGUCCCGUACGGAACG [U2A C5G A42G], 0.541.
Then GUUCCGUUGGCGUAAUGGUAACGCGUCUCCCUCCUUAGGAGAAGACUGCGGGUUUGAGUCCCGUCCGGAACG [A36U C55U A65C], with not above 0.5.
GUUCCGUUGGCGAAAUGGUAACGCGUCUCCCUCCUAAGGAGAAGACUGCGGGUUUGAGUCCCGUACGGAACG [U13A C55U]: the yeast fitness turned out to be 0.626.
As for GUUCCAUUGGUGUAAUGGUAACGCGUCUCCCUCGUAAGGAGAAGACUGCGGGUUCGAAUCCCGUACGGAACG [G6A C11U C34G G58A], the yeast fitness is 0.724.
Then GUACUGUUGGCGUAAUGGUAACGCGUCUCCCUCCUAAGGAGCUGACUGCGGGUUCCAGUCCCGUAUGGAACG [U3A C5U A42C A43U G56C C66U], with not above 0.5; and GUUCCGUUGGCGUAAUGGUAACGCGUCUUCCUCCUAAGGCGAAGACUGCGGGUUCCAGUCGGGUACGCAACG [C29U A40C G56C C61G C62G G68C], with not above 0.5; and GCUCCGUUGGCGUAAUGGUAAAGCGUCUCCCUCCUAAGGAGAAGACUGCGGGUUCGAGUCCCGUACGGAACG [U2C C22A], with 0.927.
As for GUUCCGUUGGCGUAAUGGUAAUGCGUCUCCCUCCUAAGGAGAAGACUGCGGGUUCAAGUCCCGUACGGAACG [C22U G56A], the yeast fitness amounted to 0.734.
Then GUUCCGUAGGCGUAAUGGUAACGCGUCUCCCUCCUAAGGAGAAGACUGCGGGUUGGAGUCCCGUACGGAACG [U8A C55G], with not above 0.5; and GUUCCGUUGGCGAAAUGGUAACGCGUCUGCCUCCUAAGGAGAAGACUCCGGGUUCGAGUCCCGUACGGAACG [U13A C29G G48C], with not above 0.5; and GUUCCGUCGGCGUAAUGGUAACGCGUCUCCUUCCUAAGGAGAAGACUCCGGGUUAGAGUGCCGUACGGGACG [U8C C31U G48C C55A C60G A69G], with not above 0.5.
As for GUUCCGUUGGAGGAAUGGUAACGCGUCUCCCUCGUAAGGAGAUGACUGCGGGUUCGAGUCGCGUACGGAACG [C11A U13G C34G A43U C61G], the figure is not above 0.5; as for GUUCCGUUGGCGUAAGGGUAACGUGUCUCCCUCCUAAGGAGAAGACUGCGGGUUCGAGUCCCGUACGGAACG [U16G C24U], 0.822; as for GUUCCGUUGGCGUAAUGGUAACGCGUCUCACUCCUAAGGAGAAGACUGCGGGUUCGAGUGCCGUACGGAACG [C30A C60G], 0.635.
As for GUUCCGUUGGCGUUAUGGUAACGCGUCUCCCUCCUAAGGAGAAGACUGCGAGUUCGAGUCGCGUACGGAACG [A14U G51A C61G], the figure is 0.602.
GAUCCGUUGGCGUACUGGUAACGCGUCUCCCUCCUAAGGAGAAGACUGCGGGUUCGAGUCCCGUACGGCACG [U2A A15C A69C]: the yeast fitness was not above 0.5.
With GUUCCGUUGGCGUAAUGGUAGCGCGUCUCCCUCCUAAAGAGAAGACUGCGGGUUCGAGUCCCGUACGGAACG [A21G G38A], the yeast fitness was found to be 0.881.
For GUUCUGUUGGCGUAAUGGUAACGCGUCUCCCUCCUACGGAGAAGAGUGCGGGUUCGAGUUCCGUACGGAACG [C5U A37C C46G C60U], the yeast fitness was not above 0.5.
Then GUUCCGUUGGCGUAAUGGUAUCGCGUCUCCCUCCUAAGGACAAGACUGCGGGUUCGAGUCCCGUACGGAACG [A21U G41C], with 0.715.
Then GUUCCGUUGGCGUAAUGAUAACGCGCCUCCCUCCUAAGGCGAAGACUGCGGGUACGAGUCCCGUACGGAACG [G18A U26C A40C U54A], with not above 0.5.
Consider GUUCCGUUCGCGUAAUGGUAACGCGUCUCCGUCCUAAGGCGAAGACUGCGGGUUCGAGUCCCGUAUGGAACG [G9C C31G A40C C66U], for which the yeast fitness was not above 0.5.
Then GUUCCGUUGGCGUGAUGGUAACGGCUAUCCCUCCUAAGGCGAAGACUGCGAGUUCGAGUCCCGUACGGAACG [A14G C24G G25C C27A A40C G51A], with not above 0.5; and GUUCCGUUGGCGUGAUGGUAACGCGUCUCCCUCCUAAGGAGAAGACUACGGGUUCGAGUCCCGUACGGAACG [A14G G48A], with 0.868; and GUUCCGUUGGCGUAAUGGUAACGCGUCUCCCUCUUAAGGAGCAGACUGCGGGUUCGAGUCCCGUACGGCACG [C34U A42C A69C], with not above 0.5.
As for GUUCCGUUGGAGUAAUAGUAACGCGUCUCCCUCCGAAGGAGAAGACUGCGGGUUCGAGUCCCGUACGGAACG [C11A G17A U35G], the figure is not above 0.5; as for GUUCCGUUGGCGUAAUGGUAACGCGUCUCCCUCCUAAGGAAAAGACUGCGGCUUCGAGUCCCGUACGGAACG [G41A G52C], 0.542; as for GUUCCGUUGGCGUAAUGGUAACGCAUCUCCUUCCUAACGAGAAGACUGCGGGUUCGAGUCCCGUCCGAUACG [G25A C31U G38C A65C G68A A69U], not above 0.5.
Then GUUCCAUUGGCGUAAUGGUAACGCGUCUCCCCCCUAAGGAGAAGACUGCGGGUUCGAGUCCCGUACGGAACG [G6A U32C], with 0.839.
